Measurements as given in ChEMBL document CHEMBL1124782, “DNA binding by antitumor anthracene derivatives” (J Med Chem, 1990).

How the values were obtained:
Nucleic Acid [1] = assay: (§1) delta Tm value is the difference between Tm(melting temperature) for calf thymus DNA with drug and without drug(Tm = 71 degree C for DNA alone); format: nucleic-acid assay; conditions: Bos taurus
Nucleic Acid [2] = assay: Apparent binding constant (McGhee-von Hippel) was determined by using spectrophotometric titration; format: nucleic-acid assay; conditions: Bos taurus
Outline: (§2)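 Calf thymus DNA (<3% protein) titrated by UV-visible absorbance in 0.1 M NaCl, 0.01 M sodium phosphate, 0.001 M EDTA, pH 7.0. Drug stock about 2×10^-4 M. DNA prepared fresh at 5×10^-4 M (base pairs) for each titration. Free and bound drug extinction coefficients came from Beer's law plots. Bound/free data were fitted by McGhee-von Hippel equations or by a cubic spline derivative analysis.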

Nucleic Acid [3] = assay: Cubic spline relative binding strength was determined by using spectrophotometric titration; format: nucleic-acid assay; conditions: Bos taurus; outline: as §2
[4] = pKa value for amino group in the compound; format: physicochemical
Outline: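 0.2 mmol of compound, as free base or dihydrochloride, was dissolved in 0.0392 N HCl to give 1 mequiv acid beyond full protonation of the amino groups. The solution was stirred and titrated with 0.0242 N NaOH with pH monitoring. Macroscopic pKa was read at 0.5 equiv base per functional group. Poorly soluble material was titrated in very dilute solution.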

Nucleic Acid [5] = assay: as §1; format: functional; conditions: Bos taurus

OCCCCCNCc1c2ccccc2c(CNCCCCCO)c2ccccc12
ΔTm (Nucleic Acid [1]): 13 °C
K app (Nucleic Acid [2]): 0.0532 µM⁻¹
Relative binding (Nucleic Acid [3]): 0.84
pKa [4]: 8

CCN1CCCC(NCc2c3ccccc3c(CNC3CCCN(CC)C3)c3ccccc23)C1 (stereo not given)
ΔTm (Nucleic Acid [1]): 16 °C
K app (Nucleic Acid [2]): 0.0605 µM⁻¹
Relative binding (Nucleic Acid [3]): 0.75
pKa ([4]; read-out: pKa1): 2.4
pKa ([4]; read-out: pKa2): 3
pKa ([4]; read-out: pKa3): 5.2
pKa ([4]; read-out: pKa4): 9.15

CN(C)CCN(C)Cc1c2ccccc2c(CN(C)CCN(C)C)c2ccccc12
pKa ([4]; read-out: pKa1): 3.1
pKa ([4]; read-out: pKa2): 4.2
pKa ([4]; read-out: pKa3): 8.45
pKa ([4]; read-out: pKa4): 9.45
ΔTm (Nucleic Acid [5]): 1 °C

c1ccc2c(CNCCN3CCOCC3)c3ccccc3c(CNCCN3CCOCC3)c2c1
pKa ([4]; read-out: pKa1): 3.85
pKa ([4]; read-out: pKa2): 6.3
pKa ([4]; read-out: pKa3): 7.5
pKa ([4]; read-out: pKa4): 8.5
ΔTm (Nucleic Acid [5]): 5 °C

CC(C)N(CCNCc1c2ccccc2c(CNCCN(C(C)C)C(C)C)c2ccccc12)C(C)C
ΔTm (Nucleic Acid [5]): 9 °C

C(=N\NC1=NCCN1)/c1c2ccccc2c(/C=N/NC2=NCCN2)c2ccccc12 [BISANTRENE]
ΔTm (Nucleic Acid [1]): 19 °C
K app (Nucleic Acid [2]): 9.03 µM⁻¹
Relative binding (Nucleic Acid [3]): 1.03
pKa ([4]; read-out: pKa1): 6.8

CNCCN(C)Cc1c2ccccc2c(CN(C)CCNC)c2ccccc12
ΔTm (Nucleic Acid [5]): 3 °C

CN1CCN=C1/C=C/c1c2ccccc2c(/C=C/C2=NCCN2)c2ccccc12
ΔTm (Nucleic Acid [1]): > 20 °C
K app (Nucleic Acid [2]): 8.29 µM⁻¹
Relative binding (Nucleic Acid [3]): 1.08

CN(C)CCNCc1c2ccccc2c(CNCCN(C)C)c2ccccc12
ΔTm (Nucleic Acid [1]): 12 °C
K app (Nucleic Acid [2]): 0.1 µM⁻¹
Relative binding (Nucleic Acid [3]): 0.75
pKa ([4]; read-out: pKa1): 3.9
pKa ([4]; read-out: pKa2): 5.35
pKa ([4]; read-out: pKa3): 8.4
pKa ([4]; read-out: pKa4): 9.4

NCCNCc1c2ccccc2c(CNCCN)c2ccccc12
ΔTm (Nucleic Acid [1]): 14 °C
K app (Nucleic Acid [2]): 0.27 µM⁻¹
Relative binding (Nucleic Acid [3]): 0.75
